Measured values as given in ChEMBL document CHEMBL1125192, “Analogues of the 5-HT1A serotonin antagonist 1-(2-methoxyphenyl)-4-[4-(2-phthalimido)butyl]piperazine with reduced alpha 1-adrenergic affinity” (J Med Chem, 1991).

Legend:
[1] = target: T1, 5-hydroxytryptamine receptor 1A (Rattus norvegicus, UniProt P19327); assay: Binding affinity towards 5-hydroxytryptamine 1A receptor of rat hippocampus using [3H]-8-hydroxy-2-(di-n-propylamine) tetralin (8-OH-DPAT) as a radioligand; assay type: tissue-based
T1 sequence (P19327 whole entry): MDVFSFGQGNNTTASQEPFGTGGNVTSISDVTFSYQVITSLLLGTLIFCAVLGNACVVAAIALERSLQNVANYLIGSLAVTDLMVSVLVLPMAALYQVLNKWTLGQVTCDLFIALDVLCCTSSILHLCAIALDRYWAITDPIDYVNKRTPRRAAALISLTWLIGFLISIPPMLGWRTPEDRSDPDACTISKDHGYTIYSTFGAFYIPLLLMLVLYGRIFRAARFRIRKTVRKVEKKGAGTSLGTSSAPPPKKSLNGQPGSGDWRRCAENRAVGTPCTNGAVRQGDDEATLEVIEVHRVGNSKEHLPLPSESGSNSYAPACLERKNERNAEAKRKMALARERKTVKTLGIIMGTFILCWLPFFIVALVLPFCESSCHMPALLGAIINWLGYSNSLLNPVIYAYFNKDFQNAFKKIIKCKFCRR

[2] = target: Serotonin 1a (5-HT1a) receptor/Adrenergic receptor alpha-1 (Rattus norvegicus) (UniProt P15823+P23944+P43140+P19327); assay: Ratio of Ki value for alpha-1 receptor to that of 5-HT1A receptor; assay type: protein assay
Summary of the method: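 Ratio of two radioligand binding Ki values. 5-HT1A binding used 0.1 nM [3H]-8-OH-DPAT with rat hippocampal homogenate (6 mg), and 10 μM 8-OH-DPAT defined nonspecific binding. α1-adrenergic binding used 1.0 nM [3H]WB4101 plus 100 nM 8-OH-DPAT with rat frontal cortex (10 mg), and 1 μM prazosin defined nonspecific binding.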

[3] = target: T2, Adrenergic receptor alpha-1 (Rattus norvegicus, UniProt P15823+P23944+P43140); assay: Binding affinity towards alpha-1 adrenergic receptor of rat frontal cortex using [3H]- WB- 4101 as a radioligand; assay type: tissue-based
T2 sequence (P15823 whole entry): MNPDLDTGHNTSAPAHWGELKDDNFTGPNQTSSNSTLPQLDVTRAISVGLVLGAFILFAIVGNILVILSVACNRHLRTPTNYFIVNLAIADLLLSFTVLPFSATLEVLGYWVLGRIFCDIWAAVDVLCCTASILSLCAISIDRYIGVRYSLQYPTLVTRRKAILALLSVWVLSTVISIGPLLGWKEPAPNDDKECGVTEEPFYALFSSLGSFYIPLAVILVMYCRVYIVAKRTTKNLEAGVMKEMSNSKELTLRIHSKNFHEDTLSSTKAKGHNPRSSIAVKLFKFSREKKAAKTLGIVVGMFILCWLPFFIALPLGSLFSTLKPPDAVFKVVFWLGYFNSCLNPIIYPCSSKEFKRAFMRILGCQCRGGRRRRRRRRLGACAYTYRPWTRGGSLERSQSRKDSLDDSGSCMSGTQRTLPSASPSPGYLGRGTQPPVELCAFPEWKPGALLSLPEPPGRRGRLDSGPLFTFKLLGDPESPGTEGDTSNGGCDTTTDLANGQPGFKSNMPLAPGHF
T2 sequence (P23944 whole entry): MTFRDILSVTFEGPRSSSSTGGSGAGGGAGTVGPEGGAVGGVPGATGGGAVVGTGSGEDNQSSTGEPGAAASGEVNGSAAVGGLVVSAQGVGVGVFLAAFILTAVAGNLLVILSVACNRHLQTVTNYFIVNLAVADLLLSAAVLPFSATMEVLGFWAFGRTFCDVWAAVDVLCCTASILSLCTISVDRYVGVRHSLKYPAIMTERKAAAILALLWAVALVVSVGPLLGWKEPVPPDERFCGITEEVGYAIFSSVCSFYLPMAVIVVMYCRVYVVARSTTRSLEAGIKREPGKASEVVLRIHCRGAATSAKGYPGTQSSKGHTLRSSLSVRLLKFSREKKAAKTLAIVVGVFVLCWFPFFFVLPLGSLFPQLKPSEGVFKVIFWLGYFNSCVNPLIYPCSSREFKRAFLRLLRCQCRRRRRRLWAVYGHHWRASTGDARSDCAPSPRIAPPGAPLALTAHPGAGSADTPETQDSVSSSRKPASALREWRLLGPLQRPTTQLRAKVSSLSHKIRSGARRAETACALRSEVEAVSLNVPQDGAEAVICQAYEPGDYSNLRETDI
T2 sequence (P43140 whole entry): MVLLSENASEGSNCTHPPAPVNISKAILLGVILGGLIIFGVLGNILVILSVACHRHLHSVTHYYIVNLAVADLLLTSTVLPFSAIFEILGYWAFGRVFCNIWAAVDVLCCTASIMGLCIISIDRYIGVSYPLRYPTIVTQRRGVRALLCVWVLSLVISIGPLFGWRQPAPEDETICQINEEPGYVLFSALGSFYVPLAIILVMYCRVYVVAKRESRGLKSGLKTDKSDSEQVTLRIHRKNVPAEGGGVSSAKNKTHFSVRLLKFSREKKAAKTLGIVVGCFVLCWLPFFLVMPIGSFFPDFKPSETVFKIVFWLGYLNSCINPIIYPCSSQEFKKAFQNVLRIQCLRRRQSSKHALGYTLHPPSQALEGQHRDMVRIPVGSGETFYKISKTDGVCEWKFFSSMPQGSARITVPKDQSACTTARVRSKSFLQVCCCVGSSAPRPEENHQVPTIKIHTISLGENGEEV

[4] = target: D(2) dopamine receptor (Bos taurus, UniProt P20288); assay: Binding affinity towards D2-dopaminergic receptor using [3H]NMSP as radioligand
Summary of the method: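 Calf caudate (2 mg) with 1 nM [3H]NMSP in 140 mM NaCl; nonspecific binding defined by 10 μM sulpiride.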

[5] = target: Adrenergic receptor beta (Rattus norvegicus, UniProt P18090+P10608+P26255); assay: Binding affinity towards beta adrenergic receptor using [3H]DHA as radioligand; assay type: protein assay
Summary of the method: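 Homogenized rat frontal cortex (5 mg) labelled with 1 nM [3H]DHA; 1 μM propranolol for nonspecific binding.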

[6] = target: Serotonin 2 (5-HT2) receptor (Rattus norvegicus, UniProt P30994+P08909+P14842); assay: Binding affinity towards 5-hydroxytryptamine 2 receptor using [3H]DOB as; assay type: protein assay
Summary of the method: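 [3H]DOB at 0.4 nM on 15 mg homogenized rat frontal cortex; nonspecific binding set with 1 μM cinanserin.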

[7] = target: 5-hydroxytryptamine receptor 1B (Rattus norvegicus, UniProt P28564); assay: Binding affinity towards 5-hydroxytryptamine 1B receptor using [3H]5-HT as radioligand
[8] = target: T3, 5-hydroxytryptamine receptor 2C (Rattus norvegicus, UniProt P08909); assay: Binding affinity towards 5-hydroxytryptamine 1C receptor using [3H]mesulergine as radioligand
T3 sequence (P08909 whole entry): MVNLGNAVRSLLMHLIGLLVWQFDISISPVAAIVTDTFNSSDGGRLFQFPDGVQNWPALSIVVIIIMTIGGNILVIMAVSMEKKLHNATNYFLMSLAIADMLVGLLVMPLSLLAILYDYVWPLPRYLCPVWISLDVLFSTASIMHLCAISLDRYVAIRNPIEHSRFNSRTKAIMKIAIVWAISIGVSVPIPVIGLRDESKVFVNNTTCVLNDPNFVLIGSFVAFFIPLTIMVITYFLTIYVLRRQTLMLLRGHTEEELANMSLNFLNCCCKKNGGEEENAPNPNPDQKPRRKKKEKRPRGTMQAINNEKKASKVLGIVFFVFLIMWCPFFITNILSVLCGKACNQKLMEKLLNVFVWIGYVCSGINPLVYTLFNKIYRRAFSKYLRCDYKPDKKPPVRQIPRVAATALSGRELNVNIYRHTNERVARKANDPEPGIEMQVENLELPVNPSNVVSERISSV
Summary of the method: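 Homogenized rat frontal cortex (10 mg) with 1.0 nM [3H]mesulergine plus 10 nM spiperone; 10 μM 5-HT defined nonspecific binding.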

[9] = target: D(1A) dopamine receptor (Rattus norvegicus, UniProt P18901); assay: Binding affinity towards Dopamine receptor D1 using [3H]SCH-23390 as radioligand
Summary of the method: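 Homogenized rat striatum (2 mg), 1 nM [3H]SCH-23390 with 20 nM ketanserin added; 1 μM SCH-23390 defined nonspecific binding.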

Chain of 5-hydroxytryptamine receptor 1B (P28564 whole entry): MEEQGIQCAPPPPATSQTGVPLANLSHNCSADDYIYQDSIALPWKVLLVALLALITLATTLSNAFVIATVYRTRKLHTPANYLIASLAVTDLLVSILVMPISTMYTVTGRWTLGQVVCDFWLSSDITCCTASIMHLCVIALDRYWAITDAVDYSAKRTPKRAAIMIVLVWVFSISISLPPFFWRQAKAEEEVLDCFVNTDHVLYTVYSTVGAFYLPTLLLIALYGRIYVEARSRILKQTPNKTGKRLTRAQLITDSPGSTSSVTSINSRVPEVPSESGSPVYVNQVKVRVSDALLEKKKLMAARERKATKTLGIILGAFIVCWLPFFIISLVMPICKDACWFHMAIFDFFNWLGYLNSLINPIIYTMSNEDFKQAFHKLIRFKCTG
Chain of D(1A) dopamine receptor (P18901 whole entry): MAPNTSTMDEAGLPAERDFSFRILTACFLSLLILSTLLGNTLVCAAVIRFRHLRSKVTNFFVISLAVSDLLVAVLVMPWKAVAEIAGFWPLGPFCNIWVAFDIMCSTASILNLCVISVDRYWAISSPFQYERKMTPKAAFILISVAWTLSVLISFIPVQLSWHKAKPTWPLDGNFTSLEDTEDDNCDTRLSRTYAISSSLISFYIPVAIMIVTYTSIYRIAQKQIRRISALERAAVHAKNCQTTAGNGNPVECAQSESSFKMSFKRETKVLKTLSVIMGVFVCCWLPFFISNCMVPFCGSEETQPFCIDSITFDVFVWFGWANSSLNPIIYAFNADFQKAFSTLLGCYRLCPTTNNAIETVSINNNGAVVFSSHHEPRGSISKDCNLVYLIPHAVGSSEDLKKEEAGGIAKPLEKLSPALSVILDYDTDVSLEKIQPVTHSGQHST
Chain of D(2) dopamine receptor (P20288 whole entry): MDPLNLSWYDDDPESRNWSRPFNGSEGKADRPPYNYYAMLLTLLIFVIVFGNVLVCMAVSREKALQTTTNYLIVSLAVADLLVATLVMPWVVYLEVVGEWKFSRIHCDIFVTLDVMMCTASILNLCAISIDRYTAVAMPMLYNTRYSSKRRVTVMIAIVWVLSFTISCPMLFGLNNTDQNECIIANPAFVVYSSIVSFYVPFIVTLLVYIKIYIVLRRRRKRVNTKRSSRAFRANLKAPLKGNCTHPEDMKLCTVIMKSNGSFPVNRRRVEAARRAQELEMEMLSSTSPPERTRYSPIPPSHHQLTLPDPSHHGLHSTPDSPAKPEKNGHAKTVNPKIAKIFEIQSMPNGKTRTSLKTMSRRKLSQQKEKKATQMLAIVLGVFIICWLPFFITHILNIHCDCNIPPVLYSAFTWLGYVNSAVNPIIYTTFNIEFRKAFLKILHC

A Ki [1] of 1000 nM, a Selectivity [2] of 0.4 and a Ki [3] of 378 nM were found for `O=C1c2ccccc2C(=O)N1CCCCN1CCN(c2ccc([N+](=O)[O-])cc2)CC1` in this work.
A Ki [1] of 5.4 nM, a Selectivity [2] of 3 and a Ki [3] of 17 nM were found for `COc1ccccc1N1CCN(CCCCNC(=O)c2ccc(O)cc2)CC1` in this work.
A Ki [4] of 2.7 nM, a Ki [5] of 1020 nM and a Ki [6] of 34 nM were found for `COc1ccccc1N1CCN(CCCCNC(=O)C23C[C@H]4C[C@@H](C2)C[C@@H](C3)C4)CC1` in this work. It also gave a Ki [1] of 0.4 nM, a Ki [7] of 890 nM and a Ki [3] of 64 nM. It also gave a Ki [8] of 225 nM and a Ki [9] of over 1000 nM.
A Ki [1] of 0.7 nM, a Selectivity [2] of 156 and a Ki [3] of 109 nM were found for `O=C(NCCCCN1CCN(c2cccc3ccccc23)CC1)C12C[C@H]3C[C@@H](C1)C[C@@H](C2)C3` in this work.
A Ki [1] of 6.3 nM, a Selectivity [2] of 4 and a Ki [3] of 23 nM were found for `COc1ccccc1N1CCN(CCCCNC(=O)c2ccc(N)cc2)CC1` in this work.
A Selectivity [2] of 7 and a Ki [3] of 84 nM were found for `COc1ccccc1N1CCN(CCCCNC(=O)CCCc2ccccc2)CC1` in this work.
A Ki [1] of 4.4 nM, a Selectivity [2] of 3 and a Ki [3] of 14 nM were found for `COc1ccccc1N1CCN(CCCCNC(=O)c2ccc([N+](=O)[O-])cc2)CC1` in this work.
A Ki [1] of 4 nM, a Selectivity [2] of 6 and a Ki [3] of 25 nM were found for `O=C1c2ccccc2C(=O)N1CCCCN1CCN(c2ccccc2[N+](=O)[O-])CC1` in this work.
A Ki [1] of 22 nM, a Selectivity [2] of 0.7 and a Ki [3] of 15 nM were found for `COc1ccc(OC)c(N2CCN(CCCCN3C(=O)c4ccccc4C3=O)CC2)c1` in this work.
A Ki [1] of 3.6 nM, a Selectivity [2] of 6 and a Ki [3] of 23 nM were found for `COc1ccccc1N1CCN(CCCCNC(=O)c2ccc(Cl)cc2)CC1` in this work.
A Ki [1] of 7.5 nM, a Selectivity [2] of 11 and a Ki [3] of 84 nM were found for `CCCCC(=O)NCCCCN1CCN(c2ccccc2OC)CC1` in this work.
A Ki [1] of 2 nM, a Selectivity [2] of 11 and a Ki [3] of 21 nM were found for `COc1ccccc1N1CCN(CCCCNC(=O)c2ccc(Cl)c(Cl)c2)CC1` in this work.
A Selectivity [2] of 22 and a Ki [3] of 22 nM were found for `O=C1c2ccccc2C(=O)N1CCCCN1CCN(c2cccc3ccccc23)CC1` in this work.
A Ki [1] of 4 nM, a Selectivity [2] of 4 and a Ki [3] of 15 nM were found for `COc1ccccc1N1CCN(CCCCNC(=O)c2ccc(I)cc2)CC1` in this work.
A Ki [1] of 213 nM and a Ki [3] of 10000 nM were found for `CC(=O)Nc1ccc(N2CCN(CCCCN3C(=O)c4ccccc4C3=O)CC2)cc1` in this work.
A Ki [1] of 1 nM, a Selectivity [2] of 74 and a Ki [3] of 74 nM were found for `COc1ccccc1N1CCN(CCCCNC(=O)C(C)(C)C)CC1` in this work.
